# KCNK3 inh – human KCNK3 channel inhibitors, primary screen, CHO cells, FluxOR thallium flux, B-score; Potassium channel subfamily K member 3 (Homo sapiens), O14649; FluxOR fluorescence; active compounds read low; B-score at 10 µM; 340,000 tested, 0.84% active; AID 602410, 2012;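 active = B-score under library mean minus 4 SD, starting fluorescence ratio at most library mean plus 5 SD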;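 note: more negative B-score means stronger inhibition of thallium flux through KCNK3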
# Target sequence (O14649 whole entry, looked up): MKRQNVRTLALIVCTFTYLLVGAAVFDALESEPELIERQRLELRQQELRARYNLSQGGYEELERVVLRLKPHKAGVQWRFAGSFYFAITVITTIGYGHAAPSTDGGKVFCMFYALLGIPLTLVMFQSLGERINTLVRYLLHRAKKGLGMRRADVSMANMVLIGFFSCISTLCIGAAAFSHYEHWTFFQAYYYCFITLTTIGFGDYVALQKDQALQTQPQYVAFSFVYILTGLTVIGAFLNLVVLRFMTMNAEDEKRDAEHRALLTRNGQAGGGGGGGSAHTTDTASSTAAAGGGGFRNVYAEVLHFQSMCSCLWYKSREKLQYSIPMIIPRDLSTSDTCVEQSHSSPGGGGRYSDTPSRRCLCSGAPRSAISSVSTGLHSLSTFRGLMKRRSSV
# KCNQ1 inh – inhibitors of human KCNQ1 channel, primary screen, cell-based, thallium flux, high-throughput | Potassium voltage-gated channel subfamily KQT member 1 (Homo sapiens), P51787 | CHO-K1 KCNQ1, FluxOR thallium flux fluorescence; active compounds read high | B-score at 10 µM | 310,000 tested, 1.3% active;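 active = compounds whose thallium flux B-score, printed positive for inhibition, exceeds three library SD while starting fluorescence stays within three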;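 note: channel opened by potassium depolarization with thallium stimulus after 20 min compound exposure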
# Kir21 inh – inhibitors of mouse Kir2.1 inward-rectifier potassium channel; Inward rectifier potassium channel 2 (Mus musculus), P35561; HEK293-Kir2.1, FluxOR thallium flux fluorescence; active compounds read low; B-score at 10 µM; 310,000 tested, 0.85% active;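 active = fluorescence ratio B-score at or below minus 3 SD of library scores, with starting-brightness B-score within 2 SD, cut at about -4.2 in these data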;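 note: channel flux triggered by added potassium and thallium sulfate stimulus; B-score of peak minus minimum fluorescence over baseline after thallium stimulus; more negative B-score means stronger Kir2.1 block with less thallium influx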
# KCNK9 inh – KCNK9 potassium channel inhibitors, primary screen, HEK293 cells, thallium flux; AID 488922, 2010; 310,000 tested, 1.2% active; FluxOR thallium flux fluorescence; active compounds read low; B-score at 10 µM; Potassium channel subfamily K member 9 (Homo sapiens), Q9NPC2;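 active = ratio B-score over 3 SD below the library mean, with starting fluorescence within 5 SD of its mean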;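 note: negative B-score means less thallium flux so channel inhibition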
# hERG protect – hERG rescue from dofetilide block, primary screen, cell-based, CHO-hERG, FluxOR thallium flux, dofetilide IC70; Voltage-gated inwardly rectifying potassium channel KCNH2 (Homo sapiens), Q12809; dofetilide IC70 present; activation (rescue from dofetilide block), less the hit threshold, % at 10 µM; 310,000 tested, 0.51% active; AID 1511, 2009;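 active = activation above the mean of controls blocked by dofetilide plus 5 SD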;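 note: thallium influx through hERG after potassium depolarization seen as dye fluorescence rise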
# KCNQ1 act – potentiators or activators of KCNQ1 channel, primary screen, cell-based, thallium flux, high-throughput | Potassium voltage-gated channel subfamily KQT member 1 (Homo sapiens), P51787 | 310,000 tested, 0.35% active | CHO-K1 KCNQ1, thallium flux FluxOR fluorescence; active compounds read high | B-score at 10 µM;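 active = fluorescence ratio B-score, a plate-corrected score, at least three library SD, with initial intensity B-score within 5 SD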
#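 System: Stable KCNQ1 CHO-K1 line | Incubation: 90 min dye loading and 20 min compound exposure, both at room temperature | Measure: Ratio B score | Medium: Assay buffer for compound exposure, DMSO matched across wells | Compound dosing: Single-concentration screen | Probe or stimulus: K+/Tl+ depolarizing stimulus | Measured by: Kinetic FluxOR fluorescence, 10 s baseline plus 110 s post-stimulus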
# KCNK3 confirm – retest of human KCNK3 channel inhibitors, confirmation, CHO cells, FluxOR thallium flux, triplicate | shares compounds with KCNK3 inh | FluxOR fluorescence; 0% buffer, 100% carvedilol maximal block | ratio percent of control, % at 10 µM | 2,400 tested, 99% active | AID 651638, 2012;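 active = ratio percent of control, averaged over triplicates, above buffer control mean plus 5 SD, cut at about 64% in these data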;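 note: ratio is the fluorescence rise from min to max over baseline after thallium stimulus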
# KCNK3 uninduced – thallium flux inhibition in non-induced cells, primary screen, counter-screen for KCNK3 inhibitor project, cell-based, non-induced KCNK3 line, FluxOR thallium, triplicate; 2,400 tested, 40% active; non-induced KCNK3 parental cells; active compounds read low; shares compounds with KCNK3 inh; thallium flux ratio (lower = more inhibition) at 10 µM;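 active = thallium flux ratio, averaged over three wells, more than 5 SD below the buffer control mean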;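 note: host cells are CHO cells without KCNK3 induction; ratio is peak minus trough fluorescence over baseline then normalized to buffer controls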
# Active calls of the source: *; i = inactive; x = not tested or not shown. Compounds with a hit are over-represented: about 3.7% of the library has one in this group of screens.
SMILES,KCNK3 inh,KCNQ1 inh,Kir21 inh,KCNK9 inh,hERG protect,KCNQ1 act,KCNK3 confirm,KCNK3 uninduced
CC(C)Oc1ccc(CNC(=O)Cn2c(=O)oc3ccccc32)cc1,i,i,0.59,i,1,i,x,x
CN(C(=O)c1cccc(NC(=O)Cc2ccc(NC(=O)C3CCN(S(=O)(=O)c4cccc([N+](=O)[O-])c4)CC3)cc2)c1)C1CCCCC1,i,x,x,x,x,x,x,x
O=C(CCn1cccn1)Nc1ccc2c(c1)OCO2,i,i,0.84,i,-6,i,x,x
CCCN1C(=O)/C(=C/c2ccc(C)s2)SC1=Nc1ccc(OC)cc1,-9*,i,-3.8,i,-12,i,114*,i
Cc1ccc(C)c(NC(=S)NCc2ccc3[nH]c4c(c3c2)CCCC4)c1,-13*,i,0.01,i,-7,i,120*,0.14*
COC(=O)c1cc(-c2ccc3c(c2)OCO3)nc2ccccc12,i,i,1,i,-4,i,x,x
C/C(=N/Oc1nc(C)cc(C)n1)c1ccc(Cl)cc1Cl,i,i,1.6,i,-4,i,x,x
COc1cc(OC)cc(C(=O)NC(C)CNc2ccc(Cl)cc2[N+](=O)[O-])c1 (stereo not drawn),i,i,-0.02,i,-6,i,x,x
Cc1ccc(SCCNC(=O)/C=C/c2ccccc2Cl)cc1,-14*,i,0.48,i,-13,i,123*,0.13*
Cc1ccc(S(=O)(=O)N(CC(=O)NCCC2=CCCCC2)Cc2ccccc2F)cc1,-9.4*,i,0.62,i,-9,i,116*,i
O=C(Nc1ccc(NC(=O)c2cccs2)cc1)c1ccc(Br)o1,i,i,0.68,i,-6,i,x,x
COc1ccc(C(=O)NNC(=S)NC(=O)c2ccc(Cl)cc2)cc1,i,i,1.4,i,-9,i,x,x
CC(=O)c1c(C)[nH]c(C(=O)Nc2ccc(Cl)c(S(=O)(=O)N(C)C)c2)c1C,-11*,i,-0.77,i,-35,i,103*,i
Cc1cc2c(=O)n(Cc3ccco3)c(SCC(=O)c3ccc(Cl)s3)nc2s1,-9.7*,i,1.7,-6.7*,-21,i,108*,i
CCOc1cc(/C=N/NC(=O)CN2CCOCC2)ccc1OCc1ccc(Cl)cc1,-11*,i,-1.1,i,-5,i,0,i
CCOc1nc(CC(C)C)c2c(c1C#N)CC(C)(C)OC2,-9*,i,-0.21,i,-14,i,111*,i
COc1ccc(C2c3ccc(O)cc3Oc3ncn(Cc4ccccc4)c(=N)c32)cc1OC (stereo not drawn),-8.9*,i,0.27,i,-14,i,75*,i
Nc1cc(=O)[nH]c(SCC(=O)Nc2ccccc2Sc2ccc(Cl)cc2)n1,i,i,-0.09,i,-14,i,x,x
CC/C(=C\c1oc2cc3ccccc3cc2[n+]1CC)Nc1ccccc1,-10*,9*,-3.1,i,-27,i,127*,0.14*
S=C(c1ccccc1)N1CCN(c2ccccc2)CC1,i,x,x,x,x,x,x,x
CCCN=C1CC(C)(C)CC(=O)/C1=C(/O)CCC,-9*,i,2.2,i,-3,i,99*,i
COc1cc(OC)cc(C(=O)N[C@H](C(=O)OCC(=O)c2ccc(C)c([N+](=O)[O-])c2)C(C)C)c1,i,x,x,x,x,x,x,x
Cc1nc(-c2ccccc2)sc1C(=O)CSc1ccc(F)cc1,-13*,i,3.4,i,-12,i,96*,i
O=C(CSc1nnc(NC(=O)c2ccccc2F)s1)NCC1CCCO1 (stereo not drawn),-8.8*,i,0.28,i,-9,i,86*,i
O=C(Nc1ccc(Br)cc1F)c1ccc2c(c1)N(Cc1ccccc1)C(=O)CS2=O (stereo not drawn),-13*,i,-1.2,i,-6,i,100*,i
SMILES,KCNK3 inh,KCNQ1 inh,Kir21 inh,KCNK9 inh,hERG protect,KCNQ1 act,KCNK3 confirm,KCNK3 uninduced
CC1(C)Cc2ccccc2-c2nc(NN)[nH]c(=O)c21,i,i,-1.3,i,-9,i,x,x
COc1cc(NC(=O)COc2cccc(C)c2C)ccc1NC(=O)c1ccco1,i,i,1.1,i,-9,i,x,x
Nc1ncnc2c1c(-c1ccc(Oc3ccccc3)cc1)cn2C1CCCC1,-12*,x,x,x,x,x,115*,i
COc1nc(-c2ccccc2)ccc1-c1noc(-c2ccccc2)n1,-12*,i,-0.01,i,-5,i,99*,i
COc1ccc(/C=C/c2c(-c3ccc(OC)cc3)oc3ccc(-c4ccc(OC)cc4)cc23)cc1,i,i,0.8,i,-4,i,x,x
COc1cc(OC)c(OC)cc1/C=C1/Cc2ccccc2C1=O,i,i,-0.07,i,-13,i,x,x
O=C(Nc1cccc(NC(=O)c2ccccc2Cl)c1)c1ccco1,-8.7*,i,1.4,i,-10,i,98*,i
C=C1CC2C(=O)N(Cc3cc(OC)ccc3OC)C(C(=O)OCC)(C(=O)OCC)C1N2C(=O)OC(C)(C)C (stereo not drawn),i,i,0,i,-11,i,x,x
Cc1cc(N/N=C/c2ccc(F)cc2)nc(NCc2ccccc2)n1,i,i,0.56,i,-21,i,x,x
CCn1c2ccccc2c2cc(NC(=O)c3ccco3)ccc21,-9.5*,i,0.23,i,-4,i,114*,i
Cc1nnc(NC(=O)CN2CCN(Cc3ccccc3)CC2)s1,i,i,0.15,i,-7,i,x,x
Cc1cccc2cc(CN(Cc3ccco3)C(=O)c3ccncc3)c(=O)[nH]c12,-22*,i,2.2,i,-16,i,63*,i
COc1cccc(C(=O)NCCSCc2ccccc2Cl)c1,-9.8*,i,-1.7,i,-16,i,99*,i
CCC1(O)CC(C(=O)OC)=NN1C(=O)c1ccccc1 (stereo not drawn),i,i,-0.33,i,-4,i,x,x
CCNC(=O)NC(=O)C(C)OC(=O)CNS(=O)(=O)c1c(Cl)cc(Br)cc1Cl (stereo not drawn),i,i,-0.04,i,-3,i,x,x
